From ChEMBL document CHEMBL1926675, “Thio- and aminocaffeine analogues as inhibitors of human monoamine oxidase” (Bioorg Med Chem, 2011)

Legend:
[1] = molecular target: T1, Amine oxidase [flavin-containing] A (Homo sapiens, UniProt P21397); assay: Inhibition of human recombinant MAOA at 100 uM using kynuramine as substrate by fluorescence assay
T1 sequence (P21397 whole entry): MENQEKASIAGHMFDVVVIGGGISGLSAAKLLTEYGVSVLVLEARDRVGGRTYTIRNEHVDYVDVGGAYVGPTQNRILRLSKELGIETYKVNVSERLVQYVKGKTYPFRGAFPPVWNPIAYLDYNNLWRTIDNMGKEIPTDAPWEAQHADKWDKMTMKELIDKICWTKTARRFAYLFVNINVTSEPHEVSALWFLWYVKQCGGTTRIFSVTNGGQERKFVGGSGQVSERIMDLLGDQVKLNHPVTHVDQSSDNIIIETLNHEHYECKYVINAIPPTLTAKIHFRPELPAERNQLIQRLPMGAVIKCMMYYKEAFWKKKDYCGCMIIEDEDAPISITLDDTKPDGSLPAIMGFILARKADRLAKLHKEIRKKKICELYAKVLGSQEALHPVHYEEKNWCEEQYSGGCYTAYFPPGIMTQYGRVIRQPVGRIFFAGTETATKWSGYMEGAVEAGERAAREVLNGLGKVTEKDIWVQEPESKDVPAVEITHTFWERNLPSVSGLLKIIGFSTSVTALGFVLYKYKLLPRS
Outline: (§1)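 Enzyme: insect-cell microsomal recombinant human MAO-A or -B (0.0075 mg/mL) in 100 mM potassium phosphate, pH 7.4, isotonic with KCl. Kynuramine 45 µM (MAO-A) or 30 µM (MAO-B), inhibitor 0–100 µM, 37 °C, 20 min. Reaction stopped with 2 N NaOH. 4-Hydroxyquinoline fluorescence read at ex 310/em 400 nm against a calibration curve. IC50 taken from one-site fits of six concentrations, in triplicate. Selectivity = IC50(MAO-A)/IC50(MAO-B).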

[2] = molecular target: T2, Amine oxidase [flavin-containing] B (Homo sapiens, UniProt P27338); assay: Inhibition of human recombinant MAOB at 100 uM using kynuramine as substrate by fluorescence assay; outline: as §1
T2 sequence (P27338 whole entry): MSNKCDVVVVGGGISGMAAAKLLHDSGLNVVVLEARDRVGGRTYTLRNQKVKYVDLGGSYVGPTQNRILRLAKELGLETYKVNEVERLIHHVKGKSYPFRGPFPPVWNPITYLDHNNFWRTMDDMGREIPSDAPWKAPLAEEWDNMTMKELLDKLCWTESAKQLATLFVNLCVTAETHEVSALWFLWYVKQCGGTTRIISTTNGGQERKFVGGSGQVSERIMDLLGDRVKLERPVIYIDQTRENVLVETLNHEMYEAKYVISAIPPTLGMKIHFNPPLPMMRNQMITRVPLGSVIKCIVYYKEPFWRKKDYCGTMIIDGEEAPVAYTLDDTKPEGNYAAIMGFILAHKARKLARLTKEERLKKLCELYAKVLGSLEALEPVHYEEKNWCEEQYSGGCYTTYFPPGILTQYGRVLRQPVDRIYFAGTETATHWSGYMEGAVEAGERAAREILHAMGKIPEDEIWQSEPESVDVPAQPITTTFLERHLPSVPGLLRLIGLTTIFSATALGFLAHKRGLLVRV

[3] = molecular target: T1, Amine oxidase [flavin-containing] A; assay: Inhibition of human recombinant MAOA using kynuramine as substrate by fluorescence assay; outline: as §1
Homo sapiens = species on record: Homo sapiens; assay: Selectivity ratio, ratio of IC50 for human recombinant MAOA to IC50 for human recombinant MAOB; outline: as §1
[4] = molecular target: T2, Amine oxidase [flavin-containing] B; assay: Inhibition of human recombinant MAOB using kynuramine as substrate by fluorescence assay; outline: as §1
[5] = molecular target: T1, Amine oxidase [flavin-containing] A; assay: Inhibition of human recombinant MAOA using kynuramine as substrate at 11.56 uM after 60 mins by fluorescence assay; conditions: 1 h
Outline: (§2)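 Recombinant human MAO-A or -B (0.015–0.03 mg/mL) was preheated at 37 °C for 60 min in total and preincubated with inhibitor at about 2× its IC50 for 0, 15, 30 or 60 min in pH 7.4 potassium phosphate. Mixtures were diluted 2-fold with kynuramine (45 µM MAO-A, 30 µM MAO-B) and incubated 15 min at 37 °C. Residual 4-hydroxyquinoline formation was read by fluorescence.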

[6] = molecular target: T1, Amine oxidase [flavin-containing] A; assay: Reversible Inhibition of human recombinant MAOA using kynuramine as substrate at 2 times IC50 up to 60 mins; conditions: 1 h; outline: as §2
[7] = molecular target: T1, Amine oxidase [flavin-containing] A; assay: Time dependent inhibition of human recombinant MAOA using kynuramine as substrate at 11.56 uM by fluorescence assay; outline: as §2
[8] = molecular target: T2, Amine oxidase [flavin-containing] B; assay: Time dependent inhibition of human recombinant MAOB using kynuramine as substrate at 5.94 uM by fluorescence assay; outline: as §2
[9] = molecular target: T2, Amine oxidase [flavin-containing] B; assay: Inhibition of human recombinant MAOB using kynuramine as substrate at 5.94 uM after 60 mins by fluorescence assay; conditions: 1 h; outline: as §2
[10] = molecular target: T2, Amine oxidase [flavin-containing] B; assay: Reversible Inhibition of human recombinant MAOB using kynuramine as substrate at 2 times IC50 up to 60 mins; conditions: 1 h; outline: as §2
[11] = molecular target: T2, Amine oxidase [flavin-containing] B; assay: Time dependent inhibition of human recombinant MAOB using kynuramine as substrate at 0.32 uM by fluorescence assay; outline: as §2
[12] = molecular target: T1, Amine oxidase [flavin-containing] A; assay: Inhibition of human recombinant MAOA using kynuramine as substrate at 5.22 uM after 60 mins by fluorescence assay; conditions: 1 h; outline: as §2
[13] = molecular target: T2, Amine oxidase [flavin-containing] B; assay: Competitive inhibition of human recombinant MAOB using kynuramine as substrate at 0.04 to 0.16 uM by Lineweaver burk plot analysis
Outline: (§3)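 Insect-cell microsomal recombinant human MAO-A or -B, 0.015 mg/mL, in potassium phosphate buffer (100 mM, pH 7.4, isotonic with KCl). Initial rates were measured with four kynuramine concentrations (15–90 µM), without inhibitor and with three inhibitor levels (MAO-A 1.31–5.22 µM; MAO-B 0.04–0.16 µM). Lineweaver–Burk plots were fitted by linear regression.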

[14] = molecular target: T1, Amine oxidase [flavin-containing] A; assay: Competitive inhibition of human recombinant MAOA using kynuramine as substrate at 1.31 to 5.22 uM by Lineweaver burk plot analysis; outline: as §3
[15] = molecular target: T1, Amine oxidase [flavin-containing] A; assay: Time dependent inhibition of human recombinant MAOA using kynuramine as substrate at 5.22 uM by fluorescence assay; outline: as §2
[16] = molecular target: T2, Amine oxidase [flavin-containing] B; assay: Inhibition of human recombinant MAOB using kynuramine as substrate at 0.32 uM after 60 mins by fluorescence assay; conditions: 1 h; outline: as §2

IC50 [3]	Ratio IC50 (Homo sapiens)	IC50 [4]	Compound	further results
45.2 µM	2.6	17.6 µM	Cn1c(=O)c2c(nc(NCCc3ccccc3)n2C)n(C)c1=O	
4.8 µM	13.8	0.348 µM	Cn1c(=O)c2c(nc(SCc3ccc(F)cc3)n2C)n(C)c1=O	
9.4 µM	0.4	20.9 µM	Cn1c(=O)c2c(nc(SC3CCCC3)n2C)n(C)c1=O	
24.4 µM	1.9	13.1 µM	Cn1c(=O)c2c(nc(SC3CCCCC3)n2C)n(C)c1=O	
2.62 µM	15.7	0.167 µM	Cn1c(=O)c2c(nc(SCc3ccc(Br)cc3)n2C)n(C)c1=O	TDI [11]: Not Active; inhibition (INH) [12]: Not Active; inhibition (INH) [13]: Active; inhibition (INH) [14]: Active; TDI [15]: Not Active; inhibition (INH) [16]: Not Active; inhibition (INH) [6]: Active; inhibition (INH) [10]: Active

Continued, compound first:

Compound	IC50 [3]	Ratio IC50 (Homo sapiens)	IC50 [4]	further results
Cn1c(=O)c2c(nc(NCc3ccccc3)n2C)n(C)c1=O				IC50 [1]: Not Active; IC50 [2]: Not Active
CC(C)CCSc1nc2c(c(=O)n(C)c(=O)n2C)n1C	15.2 µM	5.8	2.62 µM	
Cn1c(=O)c2c(nc(SCc3ccccc3)n2C)n(C)c1=O	8.22 µM	4.4	1.86 µM	
COc1ccc(CSc2nc3c(c(=O)n(C)c(=O)n3C)n2C)cc1				IC50 [1]: Not Active; IC50 [2]: Not Active
Cn1c(=O)c2c(nc(SCCOc3ccccc3)n2C)n(C)c1=O	15.5 µM	46.7	0.332 µM	
Cn1c(=O)c2c(nc(NCCc3cccc(Cl)c3)n2C)n(C)c1=O	5.78 µM	0.2	24.4 µM	inhibition (INH) [5]: Not Active; inhibition (INH) [6]: Active; TDI [7]: Not Active
CN(CCc1ccccc1)c1nc2c(c(=O)n(C)c(=O)n2C)n1C	107 µM	6.4	16.8 µM	
Cn1c(=O)c2c(nc(Sc3ccccc3)n2C)n(C)c1=O	56.4 µM	1.7	33.2 µM	
Cn1c(=O)c2c(nc(Sc3ccc4ccccc4c3)n2C)n(C)c1=O	3.6 µM	1	3.6 µM	
Cn1c(=O)c2c(nc(SCc3ccc(Cl)cc3)n2C)n(C)c1=O	2.77 µM	14.4	0.192 µM	
CN(CCCCc1ccccc1)c1nc2c(c(=O)n(C)c(=O)n2C)n1C	37.7 µM	12.7	2.97 µM	TDI [8]: Not Active; inhibition (INH) [9]: Not Active; inhibition (INH) [10]: Active
Cn1c(=O)c2c(nc(SCCc3ccccc3)n2C)n(C)c1=O	20.5 µM	91.9	0.223 µM	
Cn1c(=O)c2c(nc(Nc3ccccc3)n2C)n(C)c1=O				IC50 [1]: Not Active; IC50 [2]: Not Active
Cn1c(=O)c2c(nc(NCCCc3ccccc3)n2C)n(C)c1=O				IC50 [1]: Not Active; IC50 [2]: Not Active
Cn1c(=O)c2c(nc(NC3CCCC3)n2C)n(C)c1=O				IC50 [1]: Not Active; IC50 [2]: Not Active
Cn1c(=O)c2c(nc(NCCCCc3ccccc3)n2C)n(C)c1=O	30.9 µM	3.2	9.6 µM	
Cn1c(=O)c2c(nc(NCCc3ccccn3)n2C)n(C)c1=O			19.4 µM	IC50 [1]: Not Active
